Reference: ChEMBL document CHEMBL1123096, “Alpha-adrenoreceptor reagents. 3. Synthesis of some 2-substituted 1,4-benzodioxans as selective presynaptic alpha 2-adrenoreceptor antagonists” (J Med Chem, 1985)

Assays:
[1] = target: Adrenergic receptor alpha (Rattus norvegicus) (UniProt P15823+P23944+P43140+P22086+P19328+P22909); experiment: Selectivity as ratio […] against alpha-2 receptor to that of alpha-1 receptor.; assay type: protein assay
[2] = target: T1, Adrenergic receptor alpha-1 (Rattus norvegicus) (UniProt P15823+P23944+P43140); experiment: post-synaptic antagonist activity towards alpha-1 adrenergic receptor was determined. Concentration giving a dose response to phenylephrine (idazoxan=1) was reported.; assay type: functional
Method in brief: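 Rat anococcygeus, postsynaptic α1 antagonism. At least five phenylephrine concentration–response curves were run alone, then at least four with the antagonist present.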

[3] = target: T2, Adrenergic receptor alpha-2 (Rattus norvegicus) (UniProt P22086+P19328+P22909); experiment: Presynaptic antagonist activity towards alpha-2 adrenergic receptor.; assay type: functional
Method in brief: (§1)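 Vas deferens from rat or mouse; the mouse tissue was in Mg-free Krebs at 30 °C under 0.5 g tension, stimulated at 0.1 Hz, 3 ms, 100–140 V, giving a twitch of about 100 mg. […] Standard curves were run before and after the test curve.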

[4] = target: T3, Adrenergic receptor alpha-2 (Rattus norvegicus, UniProt P22086+P19328+P22909); experiment: Alpha-2 adrenergic receptor antagonist activity in a rat vas deferens assay. Values ranges from 8.42-9.51; assay type: functional
T3 sequence (P22086 whole entry): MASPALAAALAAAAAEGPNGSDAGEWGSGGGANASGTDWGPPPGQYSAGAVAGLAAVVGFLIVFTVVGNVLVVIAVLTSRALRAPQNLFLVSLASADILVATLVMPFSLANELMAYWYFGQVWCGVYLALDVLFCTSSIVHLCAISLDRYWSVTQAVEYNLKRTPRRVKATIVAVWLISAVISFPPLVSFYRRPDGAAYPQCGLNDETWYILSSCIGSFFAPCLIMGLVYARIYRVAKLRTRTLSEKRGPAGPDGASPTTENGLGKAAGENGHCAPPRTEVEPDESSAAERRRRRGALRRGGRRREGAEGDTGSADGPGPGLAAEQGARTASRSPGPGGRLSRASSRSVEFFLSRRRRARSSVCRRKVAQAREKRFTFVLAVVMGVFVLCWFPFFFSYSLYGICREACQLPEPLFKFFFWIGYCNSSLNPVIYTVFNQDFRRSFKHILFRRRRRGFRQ
T3 sequence (P19328 whole entry): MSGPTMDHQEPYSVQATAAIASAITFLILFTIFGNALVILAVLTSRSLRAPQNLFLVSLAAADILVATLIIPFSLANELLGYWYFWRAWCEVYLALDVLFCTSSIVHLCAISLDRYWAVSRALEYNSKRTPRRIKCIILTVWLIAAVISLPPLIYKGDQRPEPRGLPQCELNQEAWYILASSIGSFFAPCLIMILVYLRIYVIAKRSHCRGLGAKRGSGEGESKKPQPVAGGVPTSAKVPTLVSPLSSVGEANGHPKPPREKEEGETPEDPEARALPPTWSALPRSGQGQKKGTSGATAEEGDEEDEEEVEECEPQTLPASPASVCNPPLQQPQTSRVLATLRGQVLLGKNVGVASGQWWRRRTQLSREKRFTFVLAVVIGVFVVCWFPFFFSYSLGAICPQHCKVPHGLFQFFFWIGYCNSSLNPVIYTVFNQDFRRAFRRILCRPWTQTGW
T3 sequence (P22909 whole entry): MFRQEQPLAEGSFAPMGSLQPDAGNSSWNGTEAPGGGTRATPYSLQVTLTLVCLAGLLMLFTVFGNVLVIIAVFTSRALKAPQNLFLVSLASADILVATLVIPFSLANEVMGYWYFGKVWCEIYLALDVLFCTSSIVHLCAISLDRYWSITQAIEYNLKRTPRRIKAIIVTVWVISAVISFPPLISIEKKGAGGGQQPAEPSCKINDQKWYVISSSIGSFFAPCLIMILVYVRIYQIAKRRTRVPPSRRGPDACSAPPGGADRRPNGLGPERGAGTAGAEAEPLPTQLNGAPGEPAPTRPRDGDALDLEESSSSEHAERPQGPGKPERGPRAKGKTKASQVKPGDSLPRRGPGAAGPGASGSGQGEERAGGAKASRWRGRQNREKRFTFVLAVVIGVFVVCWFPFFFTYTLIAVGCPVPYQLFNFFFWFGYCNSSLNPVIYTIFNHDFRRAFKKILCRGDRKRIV
Method in brief: (§2)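 pA2 at presynaptic α2-adrenoreceptors in field-stimulated rat vas deferens. Tissue was held in Krebs solution (NaCl 118 mM, KCl 4.7 mM, CaCl2 2.5 mM, KH2PO4 1.2 mM, MgSO4 0.6 mM, NaHCO3 25 mM, dextrose 11.1 mM) gassed with 95% O2/5% CO2 at 30 °C. Stimulation was 3-ms pulses, 40 V, 0.1 Hz, with contractions recorded isometrically. Twitches were inhibited by clonidine (110 nM).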

[5] = target: T4, Adrenergic receptor alpha-1 (Rattus norvegicus, UniProt P15823+P23944+P43140); experiment: Alpha-1 adrenergic receptor antagonist activity in a rat anococcygeus. Values ranges from 6.50-6.62; assay type: functional
T4 sequence (P15823 whole entry): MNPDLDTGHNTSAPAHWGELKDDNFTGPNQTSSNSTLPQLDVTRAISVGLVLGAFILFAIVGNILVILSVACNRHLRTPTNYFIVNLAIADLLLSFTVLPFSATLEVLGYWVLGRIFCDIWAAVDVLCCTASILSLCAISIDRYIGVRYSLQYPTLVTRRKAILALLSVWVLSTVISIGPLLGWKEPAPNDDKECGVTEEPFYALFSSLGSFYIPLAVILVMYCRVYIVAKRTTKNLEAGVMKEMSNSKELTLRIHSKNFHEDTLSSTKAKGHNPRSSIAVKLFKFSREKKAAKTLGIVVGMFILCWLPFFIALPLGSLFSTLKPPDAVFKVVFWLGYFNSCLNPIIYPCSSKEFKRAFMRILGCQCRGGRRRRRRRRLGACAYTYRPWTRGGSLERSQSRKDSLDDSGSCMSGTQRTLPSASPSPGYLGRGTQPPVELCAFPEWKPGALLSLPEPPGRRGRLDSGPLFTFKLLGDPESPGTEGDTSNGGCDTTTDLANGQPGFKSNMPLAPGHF
T4 sequence (P23944 whole entry): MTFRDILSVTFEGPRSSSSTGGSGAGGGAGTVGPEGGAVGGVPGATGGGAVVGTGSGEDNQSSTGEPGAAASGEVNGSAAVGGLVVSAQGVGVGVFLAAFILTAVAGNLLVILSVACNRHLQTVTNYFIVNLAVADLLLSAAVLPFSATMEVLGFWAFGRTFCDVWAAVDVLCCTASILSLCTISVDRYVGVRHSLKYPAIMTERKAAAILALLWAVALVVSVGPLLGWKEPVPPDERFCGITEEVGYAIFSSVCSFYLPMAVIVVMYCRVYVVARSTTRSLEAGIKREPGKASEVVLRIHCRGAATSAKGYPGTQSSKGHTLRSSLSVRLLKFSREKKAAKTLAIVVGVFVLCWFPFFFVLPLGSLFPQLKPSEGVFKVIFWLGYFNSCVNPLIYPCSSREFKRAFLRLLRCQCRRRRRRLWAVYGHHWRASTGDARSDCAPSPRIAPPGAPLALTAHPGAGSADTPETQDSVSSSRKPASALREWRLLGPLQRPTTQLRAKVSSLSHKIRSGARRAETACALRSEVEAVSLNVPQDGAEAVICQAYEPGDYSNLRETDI
T4 sequence (P43140 whole entry): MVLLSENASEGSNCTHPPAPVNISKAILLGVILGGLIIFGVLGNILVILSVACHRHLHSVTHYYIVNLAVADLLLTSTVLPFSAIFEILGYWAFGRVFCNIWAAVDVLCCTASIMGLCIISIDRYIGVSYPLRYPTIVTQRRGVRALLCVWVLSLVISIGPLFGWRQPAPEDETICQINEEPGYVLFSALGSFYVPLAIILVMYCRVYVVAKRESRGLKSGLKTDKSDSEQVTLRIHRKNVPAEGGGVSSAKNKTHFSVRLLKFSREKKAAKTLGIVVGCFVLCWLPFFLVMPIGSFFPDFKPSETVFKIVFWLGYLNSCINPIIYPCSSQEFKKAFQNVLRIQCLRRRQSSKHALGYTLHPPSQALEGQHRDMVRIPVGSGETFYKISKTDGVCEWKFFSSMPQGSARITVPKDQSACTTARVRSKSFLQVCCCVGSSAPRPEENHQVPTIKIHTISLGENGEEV

[6] = target: T1, Adrenergic receptor alpha-1 (Rattus norvegicus); experiment: Alpha-1 adrenergic receptor binding activity relative to idazoxan.; assay type: protein assay
[7] = target: T2, Adrenergic receptor alpha-2 (Rattus norvegicus); experiment: Alpha-2 adrenergic receptor antagonist activity compared to idazoxan; assay type: functional; method in brief: as §1
[8] = target: T3, Adrenergic receptor alpha-2; experiment: Alpha-2 adrenergic receptor antagonist activity in a rat vas deferens assay. Values ranges from 8.00-8.47; assay type: functional, tissue-based; method in brief: as §2
[9] = target: T4, Adrenergic receptor alpha-1; experiment: Alpha-1 adrenergic receptor antagonist activity in a rat anococcygeus. Values ranges from 5.37-5.48; assay type: functional
[10] = target: T4, Adrenergic receptor alpha-1; experiment: Alpha-1 adrenergic receptor antagonist activity in a rat anococcygeus. Values ranges from 6.35-6.44; assay type: functional
[11] = target: T3, Adrenergic receptor alpha-2; experiment: Alpha-2 adrenergic receptor antagonist activity in a rat vas deferens assay. Values ranges from 8.54-8.87; assay type: functional, tissue-based

| Compound | Ratio [1] | Postsynaptic antagonist [2] | potency relative to idazoxan [3] | also measured |
| --- | --- | --- | --- | --- |
| CC1Oc2ccccc2OC1C1=NCCN1 (stereo not given) | 0.087 | 0.023 | 0.002 | – |
| COc1cc2c(cc1OC)OC(OC)(C1=NCCN1)CO2 (stereo not given) | 0.1 | 0.05 | 0.006 | – |
| C#CCOC1(C2=NCCN2)COc2ccccc2O1 (stereo not given) | 0.57 | 2.1 | 1.2 | – |
| Clc1ccc(COC2(C3=NCCN3)COc3ccccc3O2)cc1 (stereo not given) | 0.4 | 2.46 | 1 | – |
| CCCCCCCC1(C2=NCCN2)COc2ccccc2O1 (stereo not given) | 0.85 | 1.1 | 0.9 | – |
| c1ccc(C2(C3=NCCN3)COc3ccccc3O2)cc1 (stereo not given) | 1.6 | 0.026 | 0.04 | – |
| Cc1cccc(OC2(C3=NCCN3)COc3ccccc3O2)c1 (stereo not given) | 1.75 | 0.2 | 0.35 | – |
| c1ccc2c(c1)OCC(C1=NCCN1)(C1CCCC1)O2 (stereo not given) | 0.04 | 0.4 | 0.015 | – |
| C=CCOC1(C2=NCCN2)COc2ccccc2O1 (stereo not given) | 0.3 | 6 | 2 | pA2 [4]: 8.81; pA2 [5]: 6.55; Relative potency [6]: 1.7; Relative potency [7]: 2 |
| COc1ccc(COC2(C3=NCCN3)COc3ccccc3O2)cc1 (stereo not given) | 0.13 | 4.8 | 0.6 | – |
| C=C(C)C1(C2=NCCN2)COc2ccccc2O1.Cl (stereo not given) | 5.7 | 0.07 | 0.4 | pA2 [8]: 8.21; pA2 [9]: 5.42; Relative potency [6]: 0.1; Relative potency [7]: 0.5 |
| COCCOC1(C2=NCCN2)COc2ccccc2O1 (stereo not given) | 0.2 | 1 | 0.2 | – |
| c1ccc(OC2(C3=NCCN3)COc3ccccc3O2)cc1 (stereo not given) | 0.023 | 1 | 0.023 | – |
| CCCCCOC1(C2=NCCN2)COc2ccccc2O1 (stereo not given) | 1.2 | 0.6 | 0.72 | – |
| Clc1ccccc1COC1(C2=NCCN2)COc2ccccc2O1 (stereo not given) | 0.36 | 1 | 0.36 | – |
| CCCCC1(C2=NCCN2)COc2ccccc2O1 (stereo not given) | 0.68 | 2.2 | 1.5 | – |
| c1ccc2c(c1)OCC(OC1CCCC1)(C1=NCCN1)O2 (stereo not given) | 0.16 | 1 | 0.16 | – |
| OCCCCOC1(C2=NCCN2)COc2ccccc2O1 (stereo not given) | 0.24 | 1 | 0.24 | – |
| C=CC1(C2=NCCN2)COc2ccccc2O1 (stereo not given) | 3.3 | 0.3 | 1 | – |
| COc1ccc(OC2(C3=NCCN3)COc3ccccc3O2)cc1 (stereo not given) | 0.17 | 2 | 0.34 | – |
| CC(C)C1(C2=NCCN2)COc2ccccc2O1 (stereo not given) | – | < 0.006 | 0.024 | – |
| COC1(C2=NC(C)CN2)COc2ccccc2O1 (stereo not given) | 0.09 | 1 | 0.09 | – |
| C1=C(C2(C3=NCCN3)COc3ccccc3O2)CCCC1 (stereo not given) | 0.035 | 0.75 | 0.026 | – |
| COc1ccccc1COC1(C2=NCCN2)COc2ccccc2O1 (stereo not given) | 0.75 | 2.3 | 1.7 | – |
| C1=C(C2(C3=NCCN3)COc3ccccc3O2)CCC1 (stereo not given) | 1.7 | 0.09 | 0.15 | – |
| CCC1(C2=NCCN2)COc2ccccc2O1 (stereo not given) | 1.3 | 2.25 | 3 | pA2 [10]: 6.44; Relative potency [6]: 1.2; pA2 [11]: 8.87; Relative potency [7]: 1.6 |
| OCCOC1(C2=NCCN2)COc2ccccc2O1 (stereo not given) | 1.4 | 1 | 1.4 | – |
| c1ccc(CCOC2(C3=NCCN3)COc3ccccc3O2)cc1 (stereo not given) | 0.14 | 8.8 | 1 | – |
